Data from ChEMBL document CHEMBL1135421, “2-(Anilinomethyl)imidazolines as alpha1 adrenergic receptor agonists: the discovery of alpha1a subtype selective 2'-alkylsulfonyl-substituted analogues” (J Med Chem, 2002).
pEC50, pKi: −log10 of the molar value.

What was measured:
[1] = target: T1, Alpha-1A adrenergic receptor (Homo sapiens, UniProt P35348); experiment: Affinity to Alpha-1 adrenergic receptor determined by radioligand binding techniques from rat-1 fibroblasts membranes
T1 sequence (P35348 whole entry): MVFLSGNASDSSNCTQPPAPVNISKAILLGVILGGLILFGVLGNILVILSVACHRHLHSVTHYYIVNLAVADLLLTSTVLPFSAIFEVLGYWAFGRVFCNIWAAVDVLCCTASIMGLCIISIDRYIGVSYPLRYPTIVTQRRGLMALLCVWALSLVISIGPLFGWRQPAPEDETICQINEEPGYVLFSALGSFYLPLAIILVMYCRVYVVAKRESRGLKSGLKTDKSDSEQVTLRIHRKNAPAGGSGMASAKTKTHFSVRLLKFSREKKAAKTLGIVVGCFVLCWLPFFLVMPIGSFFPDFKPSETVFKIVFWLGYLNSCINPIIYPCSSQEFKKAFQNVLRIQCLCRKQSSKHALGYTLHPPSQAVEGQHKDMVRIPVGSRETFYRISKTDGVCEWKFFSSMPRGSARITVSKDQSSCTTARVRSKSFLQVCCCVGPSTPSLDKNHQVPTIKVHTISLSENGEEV

[2] = target: T2, Alpha-2C adrenergic receptor (Homo sapiens, UniProt P18825); experiment: Agonist potency at Alpha-2C adrenergic receptor assayed in CHO cells expressing human Alpha-2C adrenergic receptor; format: functional, cell-based
T2 sequence (P18825 whole entry): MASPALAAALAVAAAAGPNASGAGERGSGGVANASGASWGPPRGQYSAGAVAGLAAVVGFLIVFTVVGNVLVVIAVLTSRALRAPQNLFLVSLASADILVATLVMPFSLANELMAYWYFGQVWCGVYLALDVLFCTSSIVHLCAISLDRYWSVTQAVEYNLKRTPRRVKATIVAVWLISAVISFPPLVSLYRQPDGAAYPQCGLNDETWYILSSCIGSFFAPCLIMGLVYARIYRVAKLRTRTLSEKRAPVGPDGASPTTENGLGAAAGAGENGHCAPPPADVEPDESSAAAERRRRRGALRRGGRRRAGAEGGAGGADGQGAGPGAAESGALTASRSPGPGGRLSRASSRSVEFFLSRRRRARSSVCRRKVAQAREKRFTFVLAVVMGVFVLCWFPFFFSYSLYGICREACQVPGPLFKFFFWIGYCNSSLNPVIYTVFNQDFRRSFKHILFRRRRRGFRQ

[3] = target: T3, Alpha-1B adrenergic receptor (Homo sapiens, UniProt P35368); experiment: Affinity to human Alpha-1B adrenergic receptor determined by radioligand binding techniques from rat-1 fibroblasts membranes
T3 sequence (P35368 whole entry): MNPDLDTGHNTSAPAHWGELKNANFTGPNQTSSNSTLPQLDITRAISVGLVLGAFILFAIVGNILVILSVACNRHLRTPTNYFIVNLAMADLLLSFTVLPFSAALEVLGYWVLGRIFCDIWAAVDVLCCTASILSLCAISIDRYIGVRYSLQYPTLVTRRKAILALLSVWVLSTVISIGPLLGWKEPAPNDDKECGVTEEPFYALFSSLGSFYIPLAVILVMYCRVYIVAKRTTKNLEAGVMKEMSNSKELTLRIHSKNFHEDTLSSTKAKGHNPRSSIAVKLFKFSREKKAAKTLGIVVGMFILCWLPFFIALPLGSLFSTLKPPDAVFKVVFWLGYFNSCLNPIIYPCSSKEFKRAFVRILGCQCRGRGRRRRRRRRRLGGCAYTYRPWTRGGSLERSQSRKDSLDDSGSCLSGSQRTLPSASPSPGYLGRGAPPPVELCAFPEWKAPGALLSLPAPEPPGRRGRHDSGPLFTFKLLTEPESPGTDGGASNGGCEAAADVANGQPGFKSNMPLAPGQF

[4] = target: T4, Alpha-2C adrenergic receptor (Homo sapiens) (UniProt P18825); experiment: Efficacy as percentage of the maximal effect observed for nonselective agonist UK-14304 in CHO cells expressing human Alpha-2C adrenergic receptor; format: functional, cell-based
T4 sequence (whole entry): T2 sequence (P18825 whole entry)

[5] = target: T5, Alpha-1D adrenergic receptor (Homo sapiens, UniProt P25100); experiment: Agonist potency at Alpha-1D adrenergic receptor assayed in rat-1 fibroblasts expressing human Alpha-1D adrenergic receptor; format: functional
T5 sequence (P25100 whole entry): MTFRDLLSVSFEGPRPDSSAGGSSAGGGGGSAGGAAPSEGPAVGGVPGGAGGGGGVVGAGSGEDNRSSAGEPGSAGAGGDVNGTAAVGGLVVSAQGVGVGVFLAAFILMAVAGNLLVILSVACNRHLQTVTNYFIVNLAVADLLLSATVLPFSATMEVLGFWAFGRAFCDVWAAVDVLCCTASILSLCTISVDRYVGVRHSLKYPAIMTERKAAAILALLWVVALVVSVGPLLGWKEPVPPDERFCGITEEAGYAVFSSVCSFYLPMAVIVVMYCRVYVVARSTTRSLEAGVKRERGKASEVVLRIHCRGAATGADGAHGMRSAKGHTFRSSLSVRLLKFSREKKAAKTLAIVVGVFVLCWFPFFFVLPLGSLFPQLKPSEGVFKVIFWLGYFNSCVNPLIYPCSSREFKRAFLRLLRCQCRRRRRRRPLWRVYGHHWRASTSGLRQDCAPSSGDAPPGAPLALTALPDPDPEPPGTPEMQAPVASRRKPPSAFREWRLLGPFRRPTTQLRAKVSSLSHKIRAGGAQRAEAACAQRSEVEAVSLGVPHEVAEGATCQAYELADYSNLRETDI
In short: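 Rat-1 fibroblasts expressing human α1a/α1b/α1d, grown in DMEM with 10% heat-inactivated FBS and 0.6 mg/mL G418, plated 6000 cells/well and cultured 48 h at 37 °C. Loaded 2 h at 37 °C with Calcium Green (4 μM), 0.2% pluronic acid and 2.5 mM probenecid in HEPES buffer pH 7.4. FLIPR read at room temperature: 10 s baseline, then 50 s after compound. 11-point curves as % of 40 μM phenylephrine response, top concentration typically 5 μM.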

[6] = target: T6, Alpha-2B adrenergic receptor (Homo sapiens, UniProt P18089); experiment: Affinity to human Alpha-2B adrenergic receptor determined by radioligand binding techniques from chinese hamster ovary (CHO) cells; format: cell-based
T6 sequence (P18089 whole entry): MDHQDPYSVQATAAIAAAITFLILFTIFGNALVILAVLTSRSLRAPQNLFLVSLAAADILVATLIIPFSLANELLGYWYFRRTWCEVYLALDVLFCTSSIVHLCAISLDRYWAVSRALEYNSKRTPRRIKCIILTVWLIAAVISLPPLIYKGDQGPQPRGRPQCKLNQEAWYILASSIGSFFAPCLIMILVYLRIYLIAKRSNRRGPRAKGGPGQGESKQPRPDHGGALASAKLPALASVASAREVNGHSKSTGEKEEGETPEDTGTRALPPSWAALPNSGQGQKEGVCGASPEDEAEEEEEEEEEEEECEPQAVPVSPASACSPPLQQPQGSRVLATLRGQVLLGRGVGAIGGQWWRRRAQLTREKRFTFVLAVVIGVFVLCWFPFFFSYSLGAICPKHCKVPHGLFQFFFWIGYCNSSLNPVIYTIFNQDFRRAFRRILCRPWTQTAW

[7] = target: T2, Alpha-2C adrenergic receptor; experiment: Affinity to human Alpha-2C adrenergic receptor determined by radioligand binding techniques from chinese hamster ovary (CHO) cells; format: cell-based
[8] = target: T5, Alpha-1D adrenergic receptor; experiment: Affinity to human Alpha-1D adrenergic receptor determined by radioligand binding techniques from rat-1 fibroblasts membranes

SMILES	pKi [1]	pEC50 [2]	pKi [3]	Max [4]	pEC50 [5]	pKi [6]	pKi [7]	pKi [8]
CSc1cc(F)ccc1NCC1=NCCN1	7.68	7.00	7.82	82%	8.04	6.07	6.66	8.30
CS(=O)(=O)c1cccc(F)c1NCC1=NCCN1	6.38	6.35	6.42	93%	< 4.00	< 5.20	6.16	6.04
COc1ccc(SC)c(NCC2=NCCN2)c1	6.76		6.16	74%	8.30	< 5.20	6.22	6.97
CCCS(=O)(=O)c1ccccc1NCC1=NCCN1	5.66		6.08	56%		< 5.20	5.58	5.86
CS(=O)(=O)c1ccc(F)cc1NCC1=NCCN1	6.09	5.70	5.88	91%	< 4.00	< 5.20	< 5.30	5.58
C[S+]([O-])c1ccccc1NCC1=NCCN1 (centres undefined)	5.89		6.10	74%		< 5.20	< 5.30	5.92
CS(=O)(=O)c1cc(F)ccc1NCC1=NCCN1	6.18		6.29	32%		< 5.20	< 5.30	5.79
CSc1ccccc1NCC1=NCCN1	7.36		7.18	82%		6.11	6.84	7.95
CS(=O)(=O)c1ccc(Cl)cc1NCC1=NCCN1	6.27	6.10	5.53	81%	< 4.00	< 5.20	5.32	5.62
CSc1ccc(Cl)cc1NCC1=NCCN1	7.73	8.55	7.16	92%	8.57	6.17	6.77	8.33
CSc1ccc(F)cc1NCC1=NCCN1	7.48	8.25	7.39	97%	7.66	6.48	6.94	8.21
CS(=O)(=O)c1ccc(C(F)(F)F)cc1NCC1=NCCN1	< 4.90	< 5.00	< 5.00	25%	< 4.00	< 5.20	< 5.30	< 4.80
Cc1ccc(S(C)(=O)=O)c(NCC2=NCCN2)c1	6.11	5.95	5.46	76%	< 5.70	< 5.20	< 5.30	5.32
CSc1c(F)cccc1NCC1=NCCN1	6.83		6.62	104%	7.47	5.40	6.66	6.52
CC(C)S(=O)(=O)c1ccccc1NCC1=NCCN1	5.57		6.00	50%	< 5.30	< 5.20	< 5.30	5.55
CCS(=O)(=O)c1ccccc1NCC1=NCCN1	5.92		6.04	64%	< 4.00	< 5.20	5.60	5.65
CC(C)Sc1ccccc1NCC1=NCCN1	7.24		6.77	91%	< 5.30	5.63	6.78	6.65
CS(=O)(=O)c1c(F)cccc1NCC1=NCCN1	6.26		5.64	93%	< 4.00	< 5.20	6.59	5.46
CSc1ccc(C(F)(F)F)cc1NCC1=NCCN1	6.23	8.10	5.69	45%	7.36	5.78	6.22	6.32
CS(=O)(=O)c1ccccc1NCC1=NCCN1	6.23	5.50	5.89	68%		< 5.20	< 5.30	5.42
CSc1ccc(C)cc1NCC1=NCCN1	7.68	8.05	6.91	81%	9.04	6.01	6.70	7.76
CCSc1ccccc1NCC1=NCCN1	7.36	7.55	7.12	101%	7.29	5.79	6.57	7.24
CS(=O)(=O)c1cc(Cl)ccc1NCC1=NCCN1	6.34	< 5.00	6.19	54%	< 4.00	< 5.20	5.40	6.06
